Laboratory results taken from ChEMBL document CHEMBL1770118, “A new class of β-carboline alkaloid-peptide conjugates with therapeutic efficacy in acute limb ischemia/reperfusion injury” (Eur J Med Chem, 2011).
The source made the active and inactive calls. The calls are words filed in the database; no cut-off is given here. *1 amine or outer side, *2 acyl side, *3 side chain or, on linkers, in order; H or OH if unused. Where a SMILES comes first, the peptide text is derived from it. [ ]: non-standard residue; d: D form. X2 = COc1cc([C@@H]2c3[nH]c4ccccc4c3C[C@@H](C(=O)[*:2])N2[*:1])ccc1O; X3 = COc1ccc([C@@H]2c3[nH]c4ccccc4c3C[C@@H](C(=O)[*:2])N2[*:1])cc1; X1 = O=C([C@@H]1Cc2c([nH]c3ccccc23)[C@@H](c2ccccc2O)N1[*:1])[*:2]

How the values were obtained:
Rattus norvegicus = experiment: Antithrombotic activity in Wistar rat assessed as reduction of dry thrombus weight at 10 umol/kg; type: functional, organism-based
PC-12 [1] = experiment: Antioxidant activity in rat PC12 cells assessed as protection against nitric oxide-induced reduction of cell viability pretreated 1 he before nitric oxide challenge incubated for 1 hr followed by washout measured after 14 hrs by MTT assay; type: functional, cell-based
In short: (§1)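 PC12 cells were grown in DMEM with 10% heat-inactivated horse serum and 5% FBS, then seeded at 20,000/well on poly-lysine. After 24 h, cells were pretreated with compound at five concentrations for 1 h. Damage was 1 h with: NO, 2 mM sodium nitroprusside; H₂O₂, 1 mM; ·OH, H₂O₂/Fe(II). Medium was replaced, and MTT survival was read after 14 h. EC50 was derived.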

PC-12 [2] = experiment: Antioxidant activity in rat PC12 cells assessed as protection against hydrogen peroxide-induced reduction of cell viability pretreated 1 he before […] incubated for 1 hr followed by washout measured after 14 hrs by MTT assay; type: functional, cell-based; in short: as §1
PC-12 [3] = experiment: Antioxidant activity in rat PC12 cells assessed as protection against hydroxyl radical-induced reduction of cell viability pretreated 1 he before […] incubated for 1 hr followed by washout measured after 14 hrs by MTT assay; type: functional, cell-based; in short: as §1

Row | Structure (SMILES) | Activity (Rattus norvegicus) | EC50 (PC-12 [1]) | EC50 (PC-12 [2]) | EC50 (PC-12 [3])
1 | COc1cc([C@H]2N[C@H](C(=O)N[C@@H](C)C(=O)N[C@@H](CCCNC(=N)N)C(=O)N3CCC[C@H]3C(=O)N[C@@H](C)C(=O)N[C@@H](CCCCN)C(=O)O)Cc3c2[nH]c2ccccc32)ccc1O (H-[X2]ARPAK-OH) | Active |  |  | 
2 | COc1ccc([C@H]2N[C@H](C(=O)O)Cc3c2[nH]c2ccccc32)cc1 |  | 77 µM | 38 µM | 72 µM
3 | C[C@H](NC(=O)[C@@H]1CCCN1C(=O)[C@H](CCCN=C(N)N)NC(=O)CN)C(=O)N[C@@H](CCCCN)C(=O)O (H-GRPAK-OH) | Active |  |  | 
4 | COc1cc([C@H]2N[C@H](C(=O)O)Cc3c2[nH]c2ccccc32)ccc1O |  | 77 µM | 38 µM | 72 µM
5 | C[C@H](NC(=O)[C@@H]1CCCN1C(=O)[C@H](CCCNC(=N)N)NC(=O)CNC(=O)[C@@H]1Cc2c([nH]c3ccccc23)[C@@H](c2ccccc2O)N1)C(=O)N[C@@H](CCCCN)C(=O)O (H-[X1]GRPAK-OH) | Active |  |  | 
6 | C[C@H](N)C(=O)N[C@@H](CCCN=C(N)N)C(=O)N1CCC[C@H]1C(=O)N[C@@H](C)C(=O)N[C@@H](CCCCN)C(=O)O (H-ARPAK-OH) | Active |  |  | 
7 | COc1cc([C@H]2N[C@H](C(=O)NCC(=O)N[C@@H](CCCNC(=N)N)C(=O)N3CCC[C@H]3C(=O)N[C@@H](C)C(=O)N[C@@H](CCCCN)C(=O)O)Cc3c2[nH]c2ccccc32)ccc1O (H-[X2]GRPAK-OH) | Active |  |  | 
8 | C[C@H](NC(=O)[C@@H]1Cc2c([nH]c3ccccc23)[C@@H](c2ccccc2O)N1)C(=O)N[C@@H](CCCNC(=N)N)C(=O)N1CCC[C@H]1C(=O)N[C@@H](C)C(=O)N[C@@H](CCCCN)C(=O)O (H-[X1]ARPAK-OH) | Active |  |  | 
9 | O=C(O)[C@@H]1Cc2c([nH]c3ccccc23)[C@@H](c2ccccc2O)N1 |  | 77 µM | 38 µM | 72 µM
10 | COc1ccc([C@H]2N[C@H](C(=O)NCC(=O)N[C@@H](CCCNC(=N)N)C(=O)N3CCC[C@H]3C(=O)N[C@@H](C)C(=O)N[C@@H](CCCCN)C(=O)O)Cc3c2[nH]c2ccccc32)cc1 (H-[X3]GRPAK-OH) | Active |  |  | 
11 | COc1ccc([C@H]2N[C@H](C(=O)N[C@@H](C)C(=O)N[C@@H](CCCNC(=N)N)C(=O)N3CCC[C@H]3C(=O)N[C@@H](C)C(=O)N[C@@H](CCCCN)C(=O)O)Cc3c2[nH]c2ccccc32)cc1 (H-[X3]ARPAK-OH) | Active |  |  | 
